# Experimental data taken from PubChem BioAssay AID624204 (Sanford-Burnham Center for Chemical Genomics, 2012).
# The campaign covered roughly 360,000 compounds. About 770 (0.21%) were called active. This excerpt belongs to a sample that is enriched for actives. Values without a mark were called inactive.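 The calls were made as follows: active = inhibition at least 30% at 10 µM, raw YFP signal under a set limit, fluorescence ratio 0.5 to 1.5; inactive = the rest.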
# Target: Sentrin-specific protease 1 (Homo sapiens) (UniProt Q9P0U3)
# Sequence (Q9P0U3 419-644 limits assumed): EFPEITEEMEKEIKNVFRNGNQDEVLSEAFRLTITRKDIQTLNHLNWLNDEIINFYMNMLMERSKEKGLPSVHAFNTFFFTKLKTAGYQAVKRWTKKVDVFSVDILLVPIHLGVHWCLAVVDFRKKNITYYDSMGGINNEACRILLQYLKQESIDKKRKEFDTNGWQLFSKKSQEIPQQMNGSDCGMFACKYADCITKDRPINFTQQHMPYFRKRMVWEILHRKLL
# Test: human SENP1 catalytic domain inhibitors, primary screen, biochemical, FRET, uHTS (AID 624204);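 also: 0% = enzyme with DMSO and 100% = no enzyme wells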
# Conditions: recombinant SENP1 catalytic domain, CyPet-SUMO1-YPet FRET cleavage; at 10 µM; stronger effect = higher value
# Outline: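 material = recombinant human SENP1 catalytic domain, His6-tagged | quantity = 20 pM enzyme | reagent = 25 nM SUMO1 FRET substrate | compound dosing = 10 µM single point, 0.5% DMSO | timing = 50 min enzyme reaction, room temperature, light-protected | detection = FRET, CFP and YFP emission | control set = no-enzyme low, enzyme-DMSO high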
row,Compound,inhibition
1,CCCOC(=O)C1C2c3ccccc3C(c3ccccc32)C1C(=O)O (stereo not given),-1.79%
2,COc1ccccc1N=Nc1c(O)[nH]c(=S)[nH]c1=O,48.9% (active)
3,CC(CC(C#N)(c1ccccc1)c1ccccc1)N1CCCCC1 (stereo not given),1.04%
4,CCOCCc1c(O)[nH]c(=S)[nH]c1=O,-0.672%
5,O=C1N=c2ccccc2=C/C1=C\c1c(O)[nH]c(=S)[nH]c1=O,-11.3%
